Compound activity: PubChem, several laboratories
CHOP UPR activ: activators of apoptotic arm of unfolded protein response (CHOP); CHO-CHOP luciferase reporter, UPR activation, luminescence; percent of tunicamycin response over DMSO baseline; activation, % at 10 µM; hit rate 0.34% among 330,000;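 active = at 10 µM dose, activation of 40% or more, normalized to positive control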;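 also: 100% = tunicamycin at 10 µg/mL and 0% = DMSO alone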
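Test system: CHO CHOP reporter cells. Input: 500 CHO-CHOP cells per well. Medium: F12 with 10% FBS. Technique: luciferase luminescence. Measure: percent activation relative to tunicamycin control. Dosing: 10 µM compound, 0.5% DMSO. Timing: 16-18 h cell attachment, then 6 h compound exposure, 37 °C.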
CTSL1 counter: blocks F. hepatica cathepsin L1 in PFM18AAP counter-screen; hit rate 0.49% among 300,000; inhibition, % at 5.96 µM; recombinant F. hepatica cathepsin L1, Z-Leu-Arg-MCA fluorescence;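 active = inhibition above the mean of all tested compounds plus 3 SD, set per screening campaign, cut at about 17% in these data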;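 also: 0% = plate median of test compound wells and 100% = 1 µM Z-Phe-Ala-diazomethylketone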
CHOP inhibitor: inhibitors of CHOP induction in ER stress response | CHO-K1 CHOP-promoter luciferase, tunicamycin-induced, 15-18 h | hit rate 3.8% among 220,000 | inhibition, % at 10 µM;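 active = compounds that reduced the stress-induced luciferase reporter signal by more than about 70% of percent inhibition, limit read from the data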;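 also: 0% = tunicamycin plus vehicle and 100% = wells without tunicamycin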
UPR XBP1 act: adaptive UPR (XBP1) activation | activation, % at 20 µM | hit rate 0.33% among 330,000 | CHO-XBP1 luciferase reporter, IRE1-XBP1 UPR activation, luminescence; percent of tunicamycin response, DMSO as zero;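 active = versus positive control, 20 µM dose yields 30% or more activation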;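 also: 100% = tunicamycin at 10 µg/mL and 0% = DMSO only wells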
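Material: CHO-XBP1 cells stably carrying IRE1-XBP1-driven luciferase reporter | Medium: F12 with 10% serum | Compound dosing: 20 µM single concentration, DMSO 1% | Incubation: Overnight seeding at 37 °C, 6 h compound treatment at 37 °C | Detection: Steady-Glo luminescence read | Read-out basis: % activation of reporter signal versus tunicamycin and DMSO controls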
UCH37 inh: inhibitors of human deubiquitinating enzyme UCH37; inhibition, % (test concentration not listed); hit rate 0.33% among 330,000; purified proteasome/UCH37, Ub-AMC cleavage fluorescence; AID 588478; Q9Y5K5;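 active = mean inhibition over replicate wells above about 20%, limit read from the data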;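 also: 0% = compound-free wells with enzyme and 100% = wells lacking proteasome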
Target sequence (Q9Y5K5 whole entry, looked up): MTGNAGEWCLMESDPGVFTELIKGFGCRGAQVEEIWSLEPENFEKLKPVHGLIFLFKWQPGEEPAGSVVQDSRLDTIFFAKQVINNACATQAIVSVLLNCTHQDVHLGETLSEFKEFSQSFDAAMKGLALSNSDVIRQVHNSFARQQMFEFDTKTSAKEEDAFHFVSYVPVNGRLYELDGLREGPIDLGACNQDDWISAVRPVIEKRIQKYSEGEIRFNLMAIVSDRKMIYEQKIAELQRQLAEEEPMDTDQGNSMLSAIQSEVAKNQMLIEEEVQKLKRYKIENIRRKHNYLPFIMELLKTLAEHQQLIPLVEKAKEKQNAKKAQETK
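Assay system: Proteasome-bound UCH37. Buffer or medium: pH 7.4 Tris-HCl (50 mM) with ovalbumin, ATP-MgCl2, DTT. Incubation: 30 min preincubation with enzyme, 25 min cleavage at room temperature. Measured by: fluorescence, ex 355 nm, em 460 nm. Read-out basis: percent inhibition. Control set: wells without proteasome as full block, compound-free enzyme plus substrate as uninhibited.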
* = called active by the depositor; i = inactive; · = no result given. This excerpt belongs to a sample that is enriched for hits.

SMILES | CHOP UPR activ | CTSL1 counter | CHOP inhibitor | UPR XBP1 act | UCH37 inh
Cn1c(=O)n(C)c2cc([N+](=O)[O-])c(N3CCN(S(=O)(=O)c4ccc(C(C)(C)C)cc4)CC3)cc21 | 13.7 | 0.9 | 75.0* | 4.5 | 6.2
Cc1ccc(C)n1-n1c(C)nc2sc3c(c2c1=O)CCCCC3 | -1.1 | 7.0 | 79.2* | -4.5 | -1.1
COc1cccc(NC(=O)CSc2nc3c(c(=O)n2C)SC(C)C3)c1 (stereo not drawn) | -1.0 | 1.3 | 78.7* | -1.0 | 6.8
O=C(O)c1ccc(NN=CC2=C(N3CCOCC3)/C(=C\c3ccccc3)CC2)cc1 | · | · | · | · | 0.4
CC1(C)Cc2c(ccc3ccccc23)/C(=C/C#N)N1 | -2.5 | 3.0 | 71.4* | 3.3 | 2.8
O=S(=O)(N=C(c1ccccc1)N1CCOCC1)c1ccc(Cl)cc1 | · | · | · | · | 1.7
Fc1ccc(-c2cc(C(F)(F)F)nc(NCc3cccs3)n2)cc1 | 0.1 | -2.6 | 71.5* | -0.3 | -25.7
O=[N+]([O-])c1cccc(C2NCC(c3ccccc3Cl)c3c2[nH]c2ccccc32)c1 (stereo not drawn) | 0.4 | -2.8 | 84.8* | -2.6 | 2.5
O=C(CC(c1ccccc1)c1ccccc1O)NCc1ccccc1 (stereo not drawn) | -0.1 | 18.4* | 13.2 | -1.6 | -0.6
Nc1c(C(=O)N/N=C/c2cccnc2)oc2nc(-c3ccccc3)cc(-c3ccco3)c12 | 1.3 | 3.2 | -9.0 | -0.9 | ·
CCCOC(=O)c1ccc(NC(=O)C(=O)NCC2CCCO2)cc1 (stereo not drawn) | 1.9 | 0.6 | 26.5 | 1.5 | 0.8
Cc1ccccc1C(=NC(=O)c1ccccc1)c1ccccc1 | 0.6 | -38.4 | 72.2* | -1.3 | 1.1
Cc1cccc(C)c1NC(=O)c1sccc1SCc1cccc(C(F)(F)F)c1 | -2.0 | 0.4 | 82.0* | -1.4 | 3.8
Cc1ccc(C(=O)NN=Cc2cccnc2)s1 | · | · | · | · | 0.9
O=C1C(Cl)=C(N2CCOCC2)C(=O)N1c1cccc(C(F)(F)F)c1 | 1.6 | 23.2* | · | -3.1 | 7.6
O=C(NC1CCCN(CCc2ccccc2)C1)c1c(F)cccc1F (stereo not drawn) | -0.6 | 0.8 | · | -0.8 | -0.9
Cc1nc2ccccn2c1-c1csc(Nc2cccc(O)c2)n1 | · | · | 0.8 | · | -8.7
CCOC(=O)C1CCN(Cc2cc(=O)oc3c(C)c(C)ccc23)CC1 | -0.5 | 3.6 | · | 0.9 | 2.2
CC1=NN(c2ccc(Br)cc2)C(=O)/C1=C/c1cccs1 | -1.5 | 2.6 | · | -3.5 | 3.6
CCOC(=O)c1c(NC(=O)CCS(=O)(=O)c2ccccc2)sc2c1CC(C)(C)NC2(C)C | -0.4 | 38.8* | · | -3.8 | 0.5
O=[N+]([O-])c1ccc(Sc2cccc3cccnc23)cc1 | 2.1 | -0.5 | 19.9 | 6.8 | 5.6
Cc1cc(CNC(=O)c2cccnc2Cl)c2ccccc2n1 | -1.0 | 17.5* | 14.3 | -3.7 | 1.1
CCOC(=O)C1=C(c2ccccc2)N=c2s/c(=C\c3cccc(O)c3)c(=O)n2C1c1cccs1 (stereo not drawn) | 5.0 | 5.8 | 90.3* | 5.7 | ·
CN(C)c1ccc(N=Cc2nc(-c3ccccc3)oc2OC(=O)c2cccc(Br)c2)cc1 | 32.7 | 23.8* | -38.1 | 4.9 | 3.7
Cc1ccc(-c2nnc(N3CCC(C)CC3)c3ccccc23)cc1 | 2.4 | 3.2 | 84.3* | 8.1 | 1.6
SMILES | CHOP UPR activ | CTSL1 counter | CHOP inhibitor | UPR XBP1 act | UCH37 inh
CCn1cc(CN2CCc3c([nH]c4ccccc34)C2c2cccc(OC)c2)c(C)n1 (stereo not drawn) | 0.9 | -2.1 | -9.9 | -2.8 | -22.5
O=C(NN=Cc1cccc(O)c1)c1ccc(COc2ccccc2Br)cc1 | · | · | · | · | 4.1
C=CCOc1ccc(/C=C2\C(=N)N3N=C(S(=O)(=O)CC)SC3=NC2=O)cc1OC | -1.0 | -4.3 | -9.3 | -0.9 | 21.4*
O=C(NN=Cc1ccc(Br)o1)c1ccc2c(c1)OCCO2 | · | · | · | · | 5.6
Clc1ccc(OCCSc2ncccn2)c2ccccc12 | 2.3 | -0.7 | 65.2 | 3.9 | 0.7
Cc1ccc(OCC(=O)Nc2ccc3c4c(cccc24)CC3)c(C)c1 | 0.7 | -1.2 | 81.7* | 7.3 | 3.3
O=C(NCCc1ccc(C(F)(F)F)cc1)C1COc2ccccc2O1 (stereo not drawn) | 2.3 | 3.8 | · | -1.8 | 5.0
COc1cccc(-c2noc(-c3cccnc3)n2)c1 | 2.2 | 4.7 | -16.6 | 4.0 | 0.8
